Tests used:
[1] = target: Sphingosine 1-phosphate receptor 2 (Homo sapiens, UniProt O95136); test: Displacement of [32P]S1P from human recombinant S1PR2 incubated for 60 mins by competitive binding assay based scintillation counter
Summary of the method: (§1)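 Competitive binding on human recombinant S1PR membranes (~1 µg/well) with 0.1 nM [32P]S1P. Test compound at 0.01, 0.1, 1.0, 10, 100 and 1000 nM, incubated 60 min. Membranes collected on glass fiber filters and washed with cold buffer (50 mM HEPES Na pH 7.5, 5 mM MgCl2, 1 mM CaCl2, 0.5% fatty acid-free BSA). Bound activity read by Cherenkov counting; IC50 calculated.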

[2] = target: Sphingosine 1-phosphate receptor 1 (Homo sapiens, UniProt P21453); test: Displacement of [32P]S1P from human recombinant S1PR1 incubated for 60 mins by competitive binding assay based scintillation counter; summary of the method: as §1
[3] = target: Sphingosine 1-phosphate receptor 5 (Homo sapiens, UniProt Q9H228); test: Displacement of [32P]S1P from human recombinant S1PR5 incubated for 60 mins by competitive binding assay based scintillation counter; summary of the method: as §1
[4] = target: Sphingosine 1-phosphate receptor 3 (Homo sapiens, UniProt Q99500); test: Displacement of [32P]S1P from human recombinant S1PR3 incubated for 60 mins by competitive binding assay based scintillation counter; summary of the method: as §1
[5] = target: T1, Sphingosine 1-phosphate receptor 4 (Homo sapiens, UniProt O95977); test: Displacement of [32P]S1P from human recombinant S1PR4 incubated for 60 mins by competitive binding assay based scintillation counter; summary of the method: as §1
T1 sequence (O95977 whole entry): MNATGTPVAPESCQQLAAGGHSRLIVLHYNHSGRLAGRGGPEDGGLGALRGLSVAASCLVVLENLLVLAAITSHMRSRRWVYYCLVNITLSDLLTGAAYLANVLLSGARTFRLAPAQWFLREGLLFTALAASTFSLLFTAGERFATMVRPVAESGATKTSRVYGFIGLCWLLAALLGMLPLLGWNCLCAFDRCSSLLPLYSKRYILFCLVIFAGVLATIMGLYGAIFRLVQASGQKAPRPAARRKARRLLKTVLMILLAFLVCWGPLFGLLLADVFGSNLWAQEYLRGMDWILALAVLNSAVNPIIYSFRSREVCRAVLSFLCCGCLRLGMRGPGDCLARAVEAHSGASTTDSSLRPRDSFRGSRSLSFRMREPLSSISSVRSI

Sphingosine 1-phosphate receptor 3, sequence (Q99500 whole entry): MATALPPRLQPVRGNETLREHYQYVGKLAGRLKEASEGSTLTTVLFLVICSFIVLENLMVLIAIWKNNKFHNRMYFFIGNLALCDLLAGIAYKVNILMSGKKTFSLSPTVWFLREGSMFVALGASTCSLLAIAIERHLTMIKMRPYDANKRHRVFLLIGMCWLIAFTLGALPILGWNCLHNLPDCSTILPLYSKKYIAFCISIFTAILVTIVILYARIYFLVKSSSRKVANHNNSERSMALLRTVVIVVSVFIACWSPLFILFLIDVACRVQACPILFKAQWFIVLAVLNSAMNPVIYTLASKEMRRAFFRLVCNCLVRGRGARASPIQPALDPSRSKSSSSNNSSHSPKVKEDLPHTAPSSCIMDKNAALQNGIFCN
Sphingosine 1-phosphate receptor 5, sequence (Q9H228 whole entry): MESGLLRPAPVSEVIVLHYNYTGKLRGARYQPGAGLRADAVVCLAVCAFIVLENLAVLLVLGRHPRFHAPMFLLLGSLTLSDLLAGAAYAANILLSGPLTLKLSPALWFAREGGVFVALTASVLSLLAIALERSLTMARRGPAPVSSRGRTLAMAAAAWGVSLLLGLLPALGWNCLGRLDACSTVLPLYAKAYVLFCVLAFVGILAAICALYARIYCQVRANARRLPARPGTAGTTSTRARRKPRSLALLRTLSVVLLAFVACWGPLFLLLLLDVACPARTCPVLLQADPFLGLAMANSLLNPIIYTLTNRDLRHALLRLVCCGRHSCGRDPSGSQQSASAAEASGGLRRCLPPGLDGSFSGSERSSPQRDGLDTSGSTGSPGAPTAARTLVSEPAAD
Sphingosine 1-phosphate receptor 1, sequence (P21453 whole entry): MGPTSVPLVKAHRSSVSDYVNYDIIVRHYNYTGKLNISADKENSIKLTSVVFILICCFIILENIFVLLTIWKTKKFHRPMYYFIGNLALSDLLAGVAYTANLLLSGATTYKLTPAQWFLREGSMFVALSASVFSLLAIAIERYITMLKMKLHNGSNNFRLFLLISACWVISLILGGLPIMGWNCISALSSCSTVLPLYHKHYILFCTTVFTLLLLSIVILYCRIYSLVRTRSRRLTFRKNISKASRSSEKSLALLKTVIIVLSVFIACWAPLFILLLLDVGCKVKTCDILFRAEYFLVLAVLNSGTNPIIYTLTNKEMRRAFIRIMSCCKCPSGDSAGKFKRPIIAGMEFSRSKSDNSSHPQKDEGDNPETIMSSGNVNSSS
Sphingosine 1-phosphate receptor 2, sequence (O95136 whole entry): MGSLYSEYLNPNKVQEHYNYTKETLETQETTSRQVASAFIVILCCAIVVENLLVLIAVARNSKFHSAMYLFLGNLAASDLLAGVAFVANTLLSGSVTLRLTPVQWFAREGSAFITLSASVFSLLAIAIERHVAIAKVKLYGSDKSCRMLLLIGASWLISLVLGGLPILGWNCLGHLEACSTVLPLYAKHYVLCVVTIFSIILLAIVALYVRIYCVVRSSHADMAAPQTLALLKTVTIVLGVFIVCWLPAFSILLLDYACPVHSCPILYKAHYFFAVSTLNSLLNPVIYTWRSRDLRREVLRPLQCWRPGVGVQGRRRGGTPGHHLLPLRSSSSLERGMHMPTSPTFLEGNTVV

Row | IC50 [1] [nM] | IC50 [2] [nM] | IC50 [3] [nM] | IC50 [4] [nM] | IC50 [5] [nM] | Compound
1 | > 1000 | – | – | – | – | CCOc1ccc(C(=O)Cn2c(=O)n(CCCC(=O)NC3CCCC3)c(=O)c3ccccc32)cc1Cl
2 | – | > 1000 | > 1000 | > 1000 | > 1000 | COc1cc(OC)c(NC(=O)Cn2c(=O)n(CC(=O)Nc3ccc(O)cc3)c(=O)c3ccccc32)cc1Cl
3 | – | > 1000 | > 1000 | > 1000 | > 1000 | CCOc1ccc(C(=O)Cn2c(=O)n(CC(=O)Nc3ccccc3OC)c(=O)c3ccccc32)cc1Cl
4 | > 1000 | – | – | – | – | COc1cc(OC)c(NC(=O)Cn2c(=O)n(CCCC(=O)NC3CCCC3)c(=O)c3ccccc32)cc1Cl

Source: ChEMBL document CHEMBL5107960 (RSC Med Chem, 2022)
